Data taken from ChEMBL document CHEMBL1138514, “Rhodamine inhibitors of P-glycoprotein: an amide/thioamide "switch" for ATPase activity” (J Med Chem, 2009).

Tests used:
[1] = test system: CCN(CC)C(=O)c1ccc(-c2c3ccc(=[N+](C)C)cc-3[se]c3cc(N(C)C)ccc23)s1; assay: (§1) Induction of mouse cysteine-less MDR3 ATPase activity by apparent Michaelis-Menten constant
Procedure, shortened: (§2)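 Isolated P-gp ATPase activity is measured as inorganic phosphate released across a range of rhodamine concentrations. KM is the apparent Michaelis-Menten constant, the concentration giving half-maximal stimulation of ATPase activity.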

[2] = test system: CCN(CC)C(=O)c1ccc(-c2c3ccc(=[N+](C)C)cc-3sc3cc(N(C)C)ccc23)s1; assay: as §1; procedure, shortened: as §2
[3] = test system: CCN(CC)C(=O)c1ccccc1-c1c2ccc(=[N+](C)C)cc-2sc2cc(N(C)C)ccc12; assay: as §1; procedure, shortened: as §2
[4] = test system: CCOC(=O)c1ccc(-c2c3ccc(=[N+](C)C)cc-3sc3cc(N(C)C)ccc23)s1; assay: as §1; procedure, shortened: as §2
[5] = test system: CN(C)c1ccc2c(-c3ccc(CCl)cc3)c3ccc(=[N+](C)C)cc-3oc2c1; assay: as §1; procedure, shortened: as §2
[6] = test system: CN(C)c1ccc2c(-c3ccccc3C(=O)O)c3ccc(=[N+](C)C)cc-3sc2c1; assay: as §1; procedure, shortened: as §2
[7] = test system: CN(C)c1ccc2c(-c3ccsc3C(=O)O)c3ccc(=[N+](C)C)cc-3[se]c2c1; assay: as §1; procedure, shortened: as §2
[8] = test system: CN(C)c1ccc2c(CCCOc3ccccc3)c3ccc(=[N+](C)C)cc-3sc2c1; assay: as §1; procedure, shortened: as §2
[9] = test system: COC(=O)c1ccccc1-c1c2ccc(=[N+](C)C)cc-2sc2cc(N(C)C)ccc12; assay: as §1; procedure, shortened: as §2
[10] = test system: COc1ccc(-c2c3ccc(=[N+](C)C)cc-3sc3cc(N(C)C)ccc23)cc1OC; assay: as §1; procedure, shortened: as §2
[11] = test system: COc1cccc(-c2c3ccc(=[N+](C)C)cc-3[se]c3cc(N(C)C)ccc23)c1; assay: as §1; procedure, shortened: as §2
[12] = test system: COc1ccc(-c2c3ccc(=[N+](C)C)cc-3[se]c3cc(N(C)C)ccc23)cc1OC; assay: not read
[13] = test system: COc1ccc(-c2c3ccc(=[N+](C)C)cc-3sc3cc(N(C)C)ccc23)cc1; assay: not read
[14] = test system: CCN(CC)C(=O)c1ccc(-c2c3ccc(=[N+](C)C)cc-3[se]c3cc(N(C)C)ccc23)s1; assay: not read
[15] = test system: CN(C)c1ccc(-c2c3ccc(=[N+](C)C)cc-3[te]c3cc(N(C)C)ccc23)cc1; assay: not read
[16] = test system: CN(C)c1ccc2c(-c3ccc(C(=O)O)s3)c3ccc(=[N+](C)C)cc-3[te]c2c1; assay: not read
[17] = test system: CN(C)c1ccc2c(-c3ccc(C(=O)O)s3)c3ccc(=[N+](C)C)cc-3sc2c1; assay: not read
[18] = test system: CN(C)c1ccc2c(-c3ccc(N4CCOCC4)cc3)c3ccc(=[N+](C)C)cc-3sc2c1; assay: not read
[19] = test system: CN(C)c1ccc2c(-c3ccccc3)c3ccc(=[N+](C)C)cc-3[te]c2c1; assay: not read
[20] = test system: CN(C)c1ccc2c(-c3ccsc3C(=O)O)c3ccc(=[N+](C)C)cc-3[se]c2c1; assay: not read
[21] = test system: CN(C)c1ccc2c(-c3ccsc3C(=O)O)c3ccc(=[N+](C)C)cc-3sc2c1; assay: not read
[22] = test system: CN(C)c1ccc2c(CCCOc3ccccc3)c3ccc(=[N+](C)C)cc-3sc2c1; assay: not read
[23] = test system: CN(C)c1cccc(-c2c3ccc(=[N+](C)C)cc-3[se]c3cc(N(C)C)ccc23)c1; assay: not read
[24] = test system: CN(C)c1cccc(-c2c3ccc(=[N+](C)C)cc-3[te]c3cc(N(C)C)ccc23)c1; assay: not read
[25] = test system: COc1ccc(-c2c3ccc(=[N+](C)C)cc-3sc3cc(N(C)C)ccc23)cc1OC; assay: not read
[26] = test system: COc1cccc(-c2c3ccc(=[N+](C)C)cc-3[se]c3cc(N(C)C)ccc23)c1; assay: not read
[27] = test system: COc1cccc(-c2c3ccc(=[N+](C)C)cc-3[te]c3cc(N(C)C)ccc23)c1; assay: not read
[28] = test system: C[N+](C)=c1ccc2c(-c3ccccc3)c3cc4c5c(c3[te]c-2c1)CCCN5CCC4; assay: not read

## ATP-dependent translocase ABCB1 (Mus musculus)
[1]
  Km: 3.6 µM
[2]
  Km: 3.4 µM
[3]
  Km: 5.7 µM
[4]
  Km: 156 µM
[5]
  Km: 77 µM
[6]
  Km: 56 µM
[7]
  Km: 29 µM
[8]
  Km: 6 µM
[9]
  Km: 266 µM
[10]
  Km: 35 µM
[11]
  Km: 44 µM
[12]
  Km: 67 µM
[13]
  Km: 75 µM

## ATP-dependent translocase ABCB1 (Homo sapiens)
[14]
  Km: 0.68 µM
[15]
  Km: 9 µM
[16]
  Km: 9.6 µM
[17]
  Km: 140 µM
[18]
  Km: 10 µM
[19]
  Km: 8.3 µM
[20]
  Km: 56 µM
[21]
  Km: 111 µM
[22]
  Km: 3.2 µM
[23]
  Km: 3.5 µM
[24]
  Km: 2 µM
[12]
  Km: 8.3 µM
[25]
  Km: 4.9 µM
[26]
  Km: 3.3 µM
[27]
  Km: 3.2 µM
[28]
  Km: 4.4 µM
